Experimental data as given in ChEMBL document CHEMBL3769360, “Phthalimido-thiazoles as building blocks and their effects on the growth and morphology of Trypanosoma cruzi” (Eur J Med Chem, 2016).

Tests used:
Trypanosoma cruzi [1] = assay: Trypanocidal activity against trypamostigote form of Trypanosoma cruzi Y infected in African green monkey Vero cells after 24 hrs by neubauer chamber method; type: functional, organism-based
Summary of the method: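 Y strain trypomastigotes harvested from Vero cell supernatants, 4 × 10^5 cells/well, compounds in triplicate, benznidazole as positive control. Incubated 24 h at 37 °C, 5% CO2. Motile parasites counted in a Neubauer chamber; untreated wells = 100%. IC50 by nonlinear regression over at least seven concentrations.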

Trypanosoma cruzi [2] = assay: Trypanocidal activity against epimastigote form of Trypanosoma cruzi Dm28c after 11 days by neubauer chamber method; type: functional; conditions: 264 h
[3] = Cytotoxicity against BALB/c mouse splenocytes assessed as highest non-toxic concentration causing >90 % incorporation of [3H]-thymidine after 24 hrs by beta counting method; type: cell-based, Splenocyte; conditions: read-out: MNTD90
Summary of the method: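 BALB/c mouse splenocytes at 5 × 10^6 cells/well in RPMI-1640 with 10% inactivated FBS. Compounds were dissolved in DMSO (10 mg/mL stock) and serially diluted to 1.0, 5.0, 10, 25, 50 and 100 (final), in triplicate. Controls were saponin and medium with DMSO. 3H-thymidine was added, then 24 h at 37 °C, 5% CO2, and beta counting. Untreated = 100%; >90% incorporation counted as nontoxic.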

[4] = Selectivity index, ratio of MNTD90 for cytotoxicity against BALB/c mouse splenocytes to IC50 for trypamostigote form of Trypanosoma cruzi Y infected in African green monkey Vero cells; type: toxicity, cell-based; conditions: read-out: Selectivity Index
[5] = Lipophilicity, log P of compound; type: physicochemical; conditions: octanol/water

Work on O=C1c2ccccc2C(=O)N1Nc1nc(-c2cccc([N+](=O)[O-])c2)cs1 yielded an IC50 (Trypanosoma cruzi [1]) of 91.1 µM, an IC50 (Trypanosoma cruzi [2]) of 43.2 µM and an MNTC at 24 h [3] of 2.7 µM.

Work on O=C1c2ccccc2C(=O)N1Nc1nc(-c2ccc([N+](=O)[O-])cc2)cs1 yielded an IC50 (Trypanosoma cruzi [1]) of 84.9 µM, an IC50 (Trypanosoma cruzi [2]) of 13.3 µM and an MNTC at 24 h [3] of 2.7 µM.

For O=C1c2ccccc2C(=O)N1C/C=N/N=c1\scc(-c2ccc(F)cc2)n1-c1ccccc1, the IC50 (Trypanosoma cruzi [1]) was 73.8 µM and the MNTC at 24 h [3] was 219 µM.

With NC(=S)NN1C(=O)c2ccccc2C1=O the IC50 (Trypanosoma cruzi [1]) was 52 µM, the IC50 (Trypanosoma cruzi [2]) was 56.8 µM and the MNTC at 24 h [3] was 4.5 µM.

For Cc1ccc(-c2cs/c(=N\N=C\CN3C(=O)c4ccccc4C3=O)n2-c2ccccc2)cc1, the IC50 (Trypanosoma cruzi [1]) was 33.3 µM, the IC50 (Trypanosoma cruzi [2]) was 57.8 µM and the MNTC at 24 h [3] was 221 µM.

Work on O=C1c2ccccc2C(=O)N1Nc1nc(-c2ccc(Br)cc2)cs1 yielded an IC50 (Trypanosoma cruzi [1]) of 89.8 µM, an IC50 (Trypanosoma cruzi [2]) of 14.8 µM and an MNTC at 24 h [3] of 2.5 µM.

O=C1c2ccccc2C(=O)N1Nc1nc(CCl)cs1 gave an IC50 (Trypanosoma cruzi [1]) of 54.4 µM, a selectivity ratio [4] of 0.3 and an IC50 (Trypanosoma cruzi [2]) of 226 µM. It also gave an MNTC at 24 h [3] of 17 µM.

Compound O=C1c2ccccc2C(=O)N1Nc1nc(-c2ccccc2)cs1 has an IC50 (Trypanosoma cruzi [1]) of 108 µM, an IC50 (Trypanosoma cruzi [2]) of 70.2 µM and a logP [5] of 3.98. It also gave an MNTC at 24 h [3] of 3.1 µM.

Work on O=C1c2ccccc2C(=O)N1Nc1nc(-c2ccc(Cl)cc2Cl)cs1 yielded an IC50 (Trypanosoma cruzi [1]) of 22.7 µM, an IC50 (Trypanosoma cruzi [2]) of 10.1 µM and an MNTC at 24 h [3] of 12.8 µM.

For COc1ccc(-c2csc(NN3C(=O)c4ccccc4C3=O)n2)cc1, the IC50 (Trypanosoma cruzi [1]) was 50.3 µM, the IC50 (Trypanosoma cruzi [2]) was 6.4 µM and the MNTC at 24 h [3] was 14.2 µM.

For Cc1ccc(-c2csc(NN3C(=O)c4ccccc4C3=O)n2)cc1, the IC50 (Trypanosoma cruzi [1]) was 107 µM, the IC50 (Trypanosoma cruzi [2]) was 70.4 µM and the MNTC at 24 h [3] was 14.9 µM.

O=C1c2ccccc2C(=O)N1C/C=N/N=c1\scc(-c2ccccc2)n1-c1ccccc1 showed an IC50 (Trypanosoma cruzi [1]) of 8.8 µM and an MNTC at 24 h [3] of 228 µM.

In the case of O=C1c2ccccc2C(=O)N1C/C=N/N=c1/[nH]c(CCl)cs1, the IC50 (Trypanosoma cruzi [1]) is reported as 2.2 µM, the selectivity ratio [4] is reported as 33.5 and the IC50 (Trypanosoma cruzi [2]) is reported as 85.7 µM. It also gave an MNTC at 24 h [3] of 73.7 µM.

Compound O=C1c2ccccc2C(=O)N1Nc1nc(-c2ccc(F)cc2)cs1 has an IC50 (Trypanosoma cruzi [1]) of 52.1 µM, an IC50 (Trypanosoma cruzi [2]) of 26.5 µM and an MNTC at 24 h [3] of 2.9 µM.
